Measured values as given in ChEMBL document CHEMBL3243957, “Synthesis and screening of 8-(4'-thiazolyl)purines” (J Med Chem, 1978).
Activity calls are given as the source filed them. The rule behind the calls is not given here.

Key:
Mus musculus [1] = assay: Antitumor activity against mouse S180J cells allografted in CD-1 mouse assessed as tumor regression at 30 mg/kg, ip administered six times in consecutive days starting a day after tumor cell inoculation measured 42 days after start of drug treatment; assay type: functional, organism-based; parameters: dose 30 mg/kg
In short: (§1)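 Female CD-1 mice, in groups of six, were inoculated with 7.5 × 10^5 tumor cells. Starting the day after inoculation, the agent was given ip as a carboxymethylcellulose suspension in saline, once daily for six consecutive days, at different dosages.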

Human alphaherpesvirus 1 [2] = assay: Antiviral activity against HSV-1 infected in african green monkey Vero cells assessed as inhibition of viral replication at 100 ug/ml (reference value: 2.7 x 10^5 PFU/ml); assay type: functional
Human alphaherpesvirus 1 [3] = assay: Antiviral activity against HSV-1 infected in african green monkey Vero cells assessed as inhibition of viral replication at 10 ug/ml (reference value: 2.7 x 10^5 PFU/ml); assay type: functional
Human alphaherpesvirus 1 [4] = assay: Antiviral activity against HSV-1 infected in african green monkey Vero cells assessed as inhibition of viral replication at 1 ug/ml (reference value: 2.7 x 10^5 PFU/ml); assay type: functional
Lymphocyte [5] = assay: Immunopotentiation activity in human lymphocytes assessed as increase in cell proliferation at 1 to 100 ug/ml by [3H]thymidine incorporation assay in presence of mitogen phytohemagglutinin; assay type: functional, cell-based
In short: (§2)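 Lymphocytes were cultured with compound at 1, 10 and 100 µg/mL, with or without a suboptimal concentration of the lectin mitogen phytohemagglutinin. Proliferation was read as tritiated thymidine incorporation.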

Lymphocyte [6] = assay: Immunopotentiation activity in human lymphocytes assessed as increase in cell proliferation at 1 to 100 ug/ml by [3H]thymidine incorporation assay in absence of mitogen phytohemagglutinin; assay type: functional, cell-based; in short: as §2
Mus musculus [7] = assay: Antitumor activity against mouse S180J cells allografted in CD-1 mouse assessed as tumor regression at 10 to 100 mg/kg, ip administered six times in consecutive days starting day after tumor cell inoculation measured 42 days after start of drug treatment; assay type: functional, organism-based; in short: as §1
Lymphocyte [8] = assay: Inhibition of phytohemagglutinin-induced human lymphocytes proliferation at 100 ug/ml by [3H]thymidine incorporation assay; assay type: functional, cell-based; in short: as §2
Mus musculus [9] = assay: Antitumor activity against mouse S180J cells allografted in CD-1 mouse assessed as tumor regression at 100 mg/kg, ip administered six times in consecutive days starting a day after tumor cell inoculation measured 42 days after start of drug treatment; assay type: functional, organism-based; parameters: dose 100 mg/kg; in short: as §1
Human alphaherpesvirus 1 [10] = assay: Antiviral activity against HSV-1 infected in african green monkey Vero cells assessed as inhibition of viral replication at 100 ug/ml (reference value: 1.2 x 10^6 PFU/ml); assay type: functional
Human alphaherpesvirus 1 [11] = assay: Antiviral activity against HSV-1 infected in african green monkey Vero cells assessed as inhibition of viral replication at 10 ug/ml (reference value: 1.2 x 10^6 PFU/ml); assay type: functional
Human alphaherpesvirus 1 [12] = assay: Antiviral activity against HSV-1 infected in african green monkey Vero cells assessed as inhibition of viral replication at 1 ug/ml (reference value: 1.2 x 10^6 PFU/ml); assay type: functional
Mus musculus [13] = assay: Antitumor activity against mouse S180J cells allografted in ip dosed CD-1 mouse assessed as tumor regression administered six times in consecutive days starting a day after tumor cell inoculation measured 42 days after start of drug treatment; assay type: functional, organism-based; in short: as §1
L1210 = assay: Antitumor activity against mouse L1210 cells allografted in mouse assessed as increase in host survival time at 125 mg/kg administered qd for 6 days relative to control; assay type: functional
In short: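 L1210 mouse leukemia in mice, dosed daily (qd) over a 1 to 125 mg/kg range. Read-out was survival time of treated versus control mice, given as % T/C. Procedure follows previously described methods.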

Mus musculus [14] = assay: Toxicity in mouse L1210 cells allografted mouse up to 500 mg/kg administered qd for 5 days; assay type: organism-based; parameters: dose 500 mg/kg; conditions: in vivo, 120 h
Mus musculus [15] = assay: Antitumor activity against mouse S180J cells allografted in CD-1 mouse assessed as tumor regression at 32 mg/kg, ip administered six times in consecutive days starting a day after tumor cell inoculation measured 42 days after start of drug treatment; assay type: functional, organism-based; parameters: dose 32 mg/kg; in short: as §1
Mus musculus [16] = assay: Antitumor activity against mouse S180J cells allografted in CD-1 mouse assessed as tumor regression at 16 mg/kg, ip administered six times in consecutive days starting a day after tumor cell inoculation measured 42 days after start of drug treatment; assay type: functional, organism-based; parameters: dose 16 mg/kg; in short: as §1
Mus musculus [17] = assay: Antitumor activity against mouse S180J cells allografted in CD-1 mouse assessed as tumor regression at 4 mg/kg, ip administered six times in consecutive days starting a day after tumor cell inoculation measured 42 days after start of drug treatment; assay type: functional, organism-based; parameters: dose 4 mg/kg; in short: as §1
Mus musculus [18] = assay: Antitumor activity against mouse S180J cells allografted in CD-1 mouse assessed as tumor regression at 1 mg/kg, ip administered six times in consecutive days starting a day after tumor cell inoculation measured 42 days after start of drug treatment; assay type: functional, organism-based; parameters: dose 1 mg/kg; in short: as §1
Mus musculus [19] = assay: Antitumor activity against AKR mouse leukemia assessed as increase in survival time at 0.2 to 20 mg/kg, ip; assay type: functional, organism-based
In short: (§3)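 AKR leukemia-bearing mice were dosed at 0.2, 2.0 and 20 mg/kg, each given by intraperitoneal, oral or subcutaneous routes. The read-out was increase in survival time.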

Mus musculus [20] = assay: Antitumor activity against AKR mouse leukemia assessed as increase in survival time at 0.2 to 20 mg/kg, po; assay type: functional, organism-based; in short: as §3
Mus musculus [21] = assay: Antitumor activity against AKR mouse leukemia assessed as increase in survival time at 0.2 to 20 mg/kg, sc; assay type: functional, organism-based; in short: as §3

## Nc1ncnc2[nH]c(-c3cscn3)nc12
Mus musculus [1]
  inhibition: inactive
Human alphaherpesvirus 1 [2]
  PFU/ml: 920000
Human alphaherpesvirus 1 [3]
  PFU/ml: 850000
Human alphaherpesvirus 1 [4]
  PFU/ml: 320000
Lymphocyte [5]
  Activity: inactive
Lymphocyte [6]
  Activity: inactive
Mus musculus [7]
  inhibition: inactive
Lymphocyte [8]
  inhibition: Active

## Nc1nc(S)c2nc(-c3cscn3)[nH]c2n1
Mus musculus [1]
  inhibition: inactive
Mus musculus [9]
  inhibition: inactive
Human alphaherpesvirus 1 [10]
  PFU/ml: 820000
Human alphaherpesvirus 1 [11]
  PFU/ml: 5300000
Human alphaherpesvirus 1 [12]
  PFU/ml: 3500000
Lymphocyte [5]
  Activity: inactive
Lymphocyte [6]
  Activity: inactive
Mus musculus [13]
  inhibition: Active
Lymphocyte [8]
  inhibition: Active

## ONc1ncnc2[nH]c(-c3cscn3)nc12
L1210
  T/C: 129%
Mus musculus [14]
  Activity: Non-toxic

## Sc1ncnc2[nH]c(-c3cscn3)nc12
Mus musculus [15]
  inhibition: inactive
Mus musculus [16]
  inhibition: inactive
Mus musculus [17]
  inhibition: inactive
Mus musculus [18]
  inhibition: inactive
Mus musculus [19]
  Activity: inactive
Mus musculus [20]
  Activity: inactive
Mus musculus [21]
  Activity: inactive
Lymphocyte [5]
  Activity: inactive
Lymphocyte [6]
  Activity: inactive
Mus musculus [13]
  inhibition: Active
Lymphocyte [8]
  inhibition: Active

## Oc1ncnc2[nH]c(-c3cscn3)nc12
Lymphocyte [5]
  Activity: inactive
Lymphocyte [6]
  Activity: inactive
Lymphocyte [8]
  inhibition: Active

## c1ncc2nc(-c3cscn3)[nH]c2n1
Lymphocyte [5]
  Activity: inactive
Lymphocyte [6]
  Activity: inactive
Mus musculus [7]
  inhibition: inactive
Lymphocyte [8]
  inhibition: Active

## Clc1ncnc2[nH]c(-c3cscn3)nc12
Human alphaherpesvirus 1 [10]
  PFU/ml: 2200000
Human alphaherpesvirus 1 [11]
  PFU/ml: 2500000
Human alphaherpesvirus 1 [12]
  PFU/ml: 4000000
Lymphocyte [5]
  Activity: inactive
Lymphocyte [6]
  Activity: inactive
Lymphocyte [8]
  inhibition: Active
